For two compounds, Activity and Kd results are on record in ChEMBL document CHEMBL5705891, “Small-molecule kinase inhibitors provide insight into Mps1 cell cycle function” (Nat Chem Biol, 2010).

The source made the active and inactive calls. No cut-off for these calls is given here.

Experiment [1] concerns the target Calcium/calmodulin-dependent protein kinase kinase 2 (Homo sapiens) (UniProt Q96RR4). Kind of experiment: Inhibition of CAMKK2 (unknown origin) assessed as residual enzyme activity at 10 uM by Ambit kinase binding assay relative to control.
Experiment [2] has as its target Death-associated protein kinase 1 (Homo sapiens) (UniProt P53355). The experiment in a line: Inhibition of DAPK1 (unknown origin) assessed as residual enzyme activity at 10 uM by Ambit kinase binding assay relative to control.
The target of experiment [3] is Ribosomal protein S6 kinase alpha-6 (Homo sapiens) (UniProt Q9UK32). Kind of experiment: Inhibition of RPS6KA6 kinase domain 2 (unknown origin) assessed as residual enzyme activity at 10 uM by Ambit kinase binding assay relative to control.
The target in experiment [4] is BMP-2-inducible protein kinase (Homo sapiens) (UniProt Q9NSY1). Kind of experiment: Inhibition of BIKE (unknown origin) assessed as residual enzyme activity at 10 uM by Ambit kinase binding assay relative to control.
For experiment [5], the target named is Serine/threonine-protein kinase pim-1 (Homo sapiens) (UniProt P11309). The experiment in a line: Inhibition of PIM1 (unknown origin) assessed as residual enzyme activity at 10 uM by Ambit kinase binding assay relative to control.
Experiment [6] concerns the target Tyrosine-protein kinase Blk (Homo sapiens) (UniProt P51451). The experiment in a line: Inhibition of BLK (unknown origin) assessed as residual enzyme activity at 10 uM by Ambit kinase binding assay relative to control.
In experiment [7] the target is Myosin light chain kinase family member 4 (Homo sapiens) (UniProt Q86YV6). Kind of experiment: Inhibition of SgK085 (unknown origin) assessed as residual enzyme activity at 10 uM by Ambit kinase binding assay relative to control.
Experiment [8] has as its target Ribosomal protein S6 kinase alpha-5 (Homo sapiens) (UniProt O75582). Kind of experiment: Inhibition of RPS6KA5 kinase domain 2 (unknown origin) assessed as residual enzyme activity at 10 uM by Ambit kinase binding assay relative to control.
Experiment [9] deals with Serine/threonine-protein kinase 38-like (Homo sapiens) (UniProt Q9Y2H1). The experiment in a line: Inhibition of NDR2 (unknown origin) assessed as residual enzyme activity at 10 uM by Ambit kinase binding assay relative to control.
Experiment [10] has as its system Receptor-type tyrosine-protein kinase FLT3 (Homo sapiens), P36888 [D835Y]. The experiment in a line: Inhibition of FLT3 D835Y mutant (unknown origin) assessed as residual enzyme activity at 10 uM by Ambit kinase binding assay relative to control.
The subject of another experiment is TERT-RPE1. The experiment in a line: Induction of aneuploidy in human TERT-RPE1 cells assessed as frequency of non-disjunction events per cell at 10 uM treated for 24 hrs by karyo-typing analysis (reference value: 0.1). It counts as functional. The gist of the method:
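Asynchronous cells were exposed to 10 μM compound for 24 h. Medium was then replaced with medium containing 100 ng/mL colcemid for 2 h to arrest cells in metaphase, after which cells were harvested and karyotyped.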

The next experiment has as its system HeLa S3. The experiment in a line: Effect on thymidine-treated human HeLa S3 cell populations after one cell doubling at 10 uM incubated for 4 hrs followed by thymidine release by immunofluorescence imaging analysis. It counts as functional, cell-based.
Experiment [11] has as its target Cyclin-G-associated kinase (Homo sapiens, UniProt O14976). Kind of experiment: Binding affinity to GAK (unknown origin) assessed as dissociation constant by Ambit kinase binding assay.
Experiment [12] concerns U2OS. Kind of experiment: Initiation of anaphase in human U2OS cells expressing histone H2B-GFP measured for 60 mins by fluorescence time-lapse microscopy. The note with it: dose 5-10 µM. The experiment is classed as functional, cell-based. An outline of the steps: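 U2OS H2B-GFP cells were given DMSO or inhibitor and imaged by fluorescence time-lapse at 37°C, 5% CO₂, one frame every 2 min. NEBD-to-anaphase time was scored for 100 cells per population and plotted as cumulative percentage initiating anaphase.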

The target of experiment [13] is Leukocyte tyrosine kinase receptor (Homo sapiens, UniProt P29376). The experiment in a line: Binding affinity to LTK (unknown origin) assessed as dissociation constant by Ambit kinase binding assay.
Experiment [14] addresses Serine/threonine-protein kinase 33 (Homo sapiens, UniProt Q9BYT3). The experiment in a line: Inhibition of STK33 (unknown origin) assessed as residual enzyme activity at 10 uM by Ambit kinase binding assay relative to control.
The target in experiment [15] is Insulin-like growth factor 1 receptor (Homo sapiens, UniProt P08069). Kind of experiment: Inhibition of IGF1R (unknown origin) assessed as residual enzyme activity at 10 uM by Ambit kinase binding assay relative to control.
Experiment [16] deals with U2OS. Kind of experiment: Reversal of nocodazole-induced mitotic arrest in human U2OS cells assessed as decrease in cyclin B level at 10 uM incubated for 4 hrs in presence of MG132 by immunoblot analysis. It counts as functional, cell-based. (In general: A western blot detects proteins with antibodies after separation by electrophoresis.)
The target in experiment [17] is Misshapen-like kinase 1 (Homo sapiens) (UniProt Q8N4C8). Kind of experiment: Inhibition of MINK (unknown origin) assessed as residual enzyme activity at 10 uM by Ambit kinase binding assay relative to control.
Experiment [18] has as its system U2OS. Kind of experiment: Induction of chromosome misalignment in human U2OS cells expressing histone H2B-GFP at 5 to 10 uM treated for 4 hrs followed by MG132 treatment for 30 to 60 mins and subsequent replacement of medium containing MG132 measured after 30 mins by immunofluoresence analysis. The experiment is classed as functional, cell-based. The following applies: dose 5-10 µM, time 4.5-5 hrs.

Experiment [19] concerns the target Mitogen-activated protein kinase 1 (Homo sapiens, UniProt P28482). Kind of experiment: Inhibition of ERK2 (unknown origin) assessed as residual enzyme activity at 10 uM by Ambit kinase binding assay relative to control.
The target of experiment [20] is Serine/threonine-protein kinase Chk2 (Homo sapiens) (UniProt O96017). Kind of experiment: Inhibition of CHEK2 (unknown origin) assessed as residual enzyme activity at 10 uM by Ambit kinase binding assay relative to control.
A further experiment relates to HCT-116. Kind of experiment: Cytotoxicity against human HCT-116 cells assessed as loss of cell viability at 5 to 10 uM incubated for 10 days by crystal violet staining based assay. The experiment is classed as functional. The note with it: dose 5-10 µM, time 10.0 day. The gist of the method:
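Colony outgrowth: cells plated at 200 cells per 60-mm dish, exposed to compound or DMSO vehicle and stained with crystal violet after 10 days. HCT116 grown in McCoy's 5A; A549 and HeLa in DMEM; hTERT-RPE1 in DMEM/F-12. All media had 10% FBS and penicillin/streptomycin, 37°C, 5% CO2. Quantified from 3 independent experiments, mean + SD, Student's t test.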

For experiment [21], the system named is U2OS. The experiment in a line: Effect on thymidine-treated human U2OS cell populations after one cell doubling at 10 uM incubated for 4 hrs followed by thymidine release by immunofluorescence imaging analysis. It counts as functional, cell-based.
For experiment [22], the target named is Protein-tyrosine kinase 2-beta (Homo sapiens, UniProt Q14289). Kind of experiment: Inhibition of PTK2B (unknown origin) assessed as residual enzyme activity at 10 uM by Ambit kinase binding assay relative to control.
The test system of experiment [23] is U2OS. Kind of experiment: Reversal of nocodazole-induced mitotic arrest in human U2OS cells assessed as decrease in cyclin B level at 0.3 to 10 uM incubated for 4 hrs by immunoblot analysis. It counts as functional, cell-based. The note with it: dose 0.3-10 µM.
The test system of experiment [24] is U2OS. The experiment in a line: Effect on thymidine-treated human U2OS cell populations after two cell doubling at 10 uM incubated for 4 hrs followed by thymidine release by immunofluorescence imaging analysis. The experiment is classed as functional, cell-based.
Experiment [25] has as its target Dual specificity protein kinase CLK4 (Homo sapiens) (UniProt Q9HAZ1). Kind of experiment: Inhibition of CLK4 (unknown origin) assessed as residual enzyme activity at 10 uM by Ambit kinase binding assay relative to control.
For a further experiment, the system named is A549. Kind of experiment: Antiproliferative activity against human A549 cells at 10 uM measured after 96 hrs in presence of Z-VAD-FMK by Syto60 staining based assay. The experiment is classed as functional, cell-based.

Sequence of Cyclin-G-associated kinase (O14976 whole entry): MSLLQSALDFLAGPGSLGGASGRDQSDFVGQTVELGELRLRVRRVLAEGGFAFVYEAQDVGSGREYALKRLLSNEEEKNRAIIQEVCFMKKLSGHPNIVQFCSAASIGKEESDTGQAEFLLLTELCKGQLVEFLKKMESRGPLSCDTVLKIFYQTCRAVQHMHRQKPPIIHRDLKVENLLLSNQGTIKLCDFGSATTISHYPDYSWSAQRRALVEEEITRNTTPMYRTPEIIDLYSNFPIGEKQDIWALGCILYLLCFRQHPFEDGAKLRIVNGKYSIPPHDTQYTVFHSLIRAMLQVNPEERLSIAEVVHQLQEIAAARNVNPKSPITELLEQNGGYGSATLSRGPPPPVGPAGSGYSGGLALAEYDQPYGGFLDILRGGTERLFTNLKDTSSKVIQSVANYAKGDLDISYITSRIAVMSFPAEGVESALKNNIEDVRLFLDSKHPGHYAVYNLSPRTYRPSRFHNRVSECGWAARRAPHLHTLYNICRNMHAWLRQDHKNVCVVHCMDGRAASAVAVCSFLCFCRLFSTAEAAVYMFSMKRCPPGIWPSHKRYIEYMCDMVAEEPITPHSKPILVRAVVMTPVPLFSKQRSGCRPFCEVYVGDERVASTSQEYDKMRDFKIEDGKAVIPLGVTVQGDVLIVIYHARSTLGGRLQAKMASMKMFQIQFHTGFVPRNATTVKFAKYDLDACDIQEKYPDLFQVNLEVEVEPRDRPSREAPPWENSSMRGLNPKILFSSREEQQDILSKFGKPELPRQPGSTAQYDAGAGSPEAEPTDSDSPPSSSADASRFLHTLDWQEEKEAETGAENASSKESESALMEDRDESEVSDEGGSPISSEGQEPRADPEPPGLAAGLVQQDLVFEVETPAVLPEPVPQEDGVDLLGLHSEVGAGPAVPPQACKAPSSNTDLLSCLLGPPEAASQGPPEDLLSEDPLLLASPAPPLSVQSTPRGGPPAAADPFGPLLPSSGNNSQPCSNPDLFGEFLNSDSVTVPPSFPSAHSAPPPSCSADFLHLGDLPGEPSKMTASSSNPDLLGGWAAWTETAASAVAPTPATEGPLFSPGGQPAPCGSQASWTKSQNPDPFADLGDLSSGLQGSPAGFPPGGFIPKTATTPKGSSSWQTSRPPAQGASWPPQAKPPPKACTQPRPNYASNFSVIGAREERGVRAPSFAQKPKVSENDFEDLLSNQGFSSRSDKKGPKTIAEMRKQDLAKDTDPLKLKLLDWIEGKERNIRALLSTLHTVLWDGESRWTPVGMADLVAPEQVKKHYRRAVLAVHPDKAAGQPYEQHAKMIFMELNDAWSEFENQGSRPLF
Sequence of Leukocyte tyrosine kinase receptor (P29376 whole entry): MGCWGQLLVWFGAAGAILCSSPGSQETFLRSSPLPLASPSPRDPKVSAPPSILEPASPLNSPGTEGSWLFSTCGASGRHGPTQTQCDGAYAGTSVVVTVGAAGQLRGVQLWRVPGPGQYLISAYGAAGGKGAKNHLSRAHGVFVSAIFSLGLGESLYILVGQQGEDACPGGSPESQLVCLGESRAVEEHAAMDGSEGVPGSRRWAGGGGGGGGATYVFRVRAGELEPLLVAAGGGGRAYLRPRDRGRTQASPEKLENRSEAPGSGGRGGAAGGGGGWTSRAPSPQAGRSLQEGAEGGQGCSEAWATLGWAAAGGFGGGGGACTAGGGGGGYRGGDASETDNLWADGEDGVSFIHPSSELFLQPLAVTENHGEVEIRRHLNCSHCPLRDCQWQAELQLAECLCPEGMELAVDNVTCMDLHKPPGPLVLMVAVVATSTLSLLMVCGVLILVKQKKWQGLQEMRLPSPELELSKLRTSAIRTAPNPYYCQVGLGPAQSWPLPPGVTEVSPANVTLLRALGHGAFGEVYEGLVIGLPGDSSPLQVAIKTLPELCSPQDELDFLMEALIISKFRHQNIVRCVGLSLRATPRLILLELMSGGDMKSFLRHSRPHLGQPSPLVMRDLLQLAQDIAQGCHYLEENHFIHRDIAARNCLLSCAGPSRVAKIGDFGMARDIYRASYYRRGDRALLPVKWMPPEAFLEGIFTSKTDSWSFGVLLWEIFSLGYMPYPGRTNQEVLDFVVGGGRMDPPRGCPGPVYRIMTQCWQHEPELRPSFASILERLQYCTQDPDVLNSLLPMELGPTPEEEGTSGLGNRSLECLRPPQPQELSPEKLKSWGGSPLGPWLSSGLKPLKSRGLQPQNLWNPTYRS
Sequence of Ribosomal protein S6 kinase alpha-5 (Homo sapiens) (O75582 whole entry, looked up, the tested form may be a part): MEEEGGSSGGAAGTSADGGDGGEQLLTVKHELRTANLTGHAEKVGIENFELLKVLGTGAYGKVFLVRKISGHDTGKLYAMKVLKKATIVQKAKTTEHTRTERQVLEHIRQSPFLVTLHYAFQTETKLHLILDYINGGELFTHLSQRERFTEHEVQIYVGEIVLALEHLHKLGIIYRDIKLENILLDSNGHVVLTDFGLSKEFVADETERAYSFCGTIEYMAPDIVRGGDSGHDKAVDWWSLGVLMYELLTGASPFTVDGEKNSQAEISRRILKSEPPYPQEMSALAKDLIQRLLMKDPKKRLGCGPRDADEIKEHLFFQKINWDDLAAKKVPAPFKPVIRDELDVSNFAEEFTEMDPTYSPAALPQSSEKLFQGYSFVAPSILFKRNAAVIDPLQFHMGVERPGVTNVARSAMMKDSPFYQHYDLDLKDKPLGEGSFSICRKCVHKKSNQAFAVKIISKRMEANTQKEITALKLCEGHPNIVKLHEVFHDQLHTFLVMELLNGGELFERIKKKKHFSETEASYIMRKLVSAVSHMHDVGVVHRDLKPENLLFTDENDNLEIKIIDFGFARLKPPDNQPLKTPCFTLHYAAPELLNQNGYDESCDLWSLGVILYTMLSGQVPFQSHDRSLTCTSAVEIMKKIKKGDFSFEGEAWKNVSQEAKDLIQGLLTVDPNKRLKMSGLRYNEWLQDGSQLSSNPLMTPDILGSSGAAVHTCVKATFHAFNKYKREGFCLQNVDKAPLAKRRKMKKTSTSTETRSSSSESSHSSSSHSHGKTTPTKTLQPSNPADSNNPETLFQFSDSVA
Sequence of Calcium/calmodulin-dependent protein kinase kinase 2 (Homo sapiens) (Q96RR4 2-588 limits assumed): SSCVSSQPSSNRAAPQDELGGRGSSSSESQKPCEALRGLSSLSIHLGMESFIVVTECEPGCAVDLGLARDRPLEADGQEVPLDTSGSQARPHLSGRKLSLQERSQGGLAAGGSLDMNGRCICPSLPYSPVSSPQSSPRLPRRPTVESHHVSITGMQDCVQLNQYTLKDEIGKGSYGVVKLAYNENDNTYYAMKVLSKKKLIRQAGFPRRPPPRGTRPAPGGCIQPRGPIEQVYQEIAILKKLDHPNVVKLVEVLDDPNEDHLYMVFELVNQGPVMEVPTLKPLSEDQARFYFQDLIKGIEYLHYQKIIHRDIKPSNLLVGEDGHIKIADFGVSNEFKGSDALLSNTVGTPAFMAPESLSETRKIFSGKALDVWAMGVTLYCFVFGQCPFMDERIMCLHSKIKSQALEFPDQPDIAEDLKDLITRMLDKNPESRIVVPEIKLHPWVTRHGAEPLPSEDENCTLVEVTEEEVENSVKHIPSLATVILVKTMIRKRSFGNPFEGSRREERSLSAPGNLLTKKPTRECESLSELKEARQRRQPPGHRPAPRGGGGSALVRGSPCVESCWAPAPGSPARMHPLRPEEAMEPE
Sequence of BMP-2-inducible protein kinase (Homo sapiens) (Q9NSY1 whole entry, looked up): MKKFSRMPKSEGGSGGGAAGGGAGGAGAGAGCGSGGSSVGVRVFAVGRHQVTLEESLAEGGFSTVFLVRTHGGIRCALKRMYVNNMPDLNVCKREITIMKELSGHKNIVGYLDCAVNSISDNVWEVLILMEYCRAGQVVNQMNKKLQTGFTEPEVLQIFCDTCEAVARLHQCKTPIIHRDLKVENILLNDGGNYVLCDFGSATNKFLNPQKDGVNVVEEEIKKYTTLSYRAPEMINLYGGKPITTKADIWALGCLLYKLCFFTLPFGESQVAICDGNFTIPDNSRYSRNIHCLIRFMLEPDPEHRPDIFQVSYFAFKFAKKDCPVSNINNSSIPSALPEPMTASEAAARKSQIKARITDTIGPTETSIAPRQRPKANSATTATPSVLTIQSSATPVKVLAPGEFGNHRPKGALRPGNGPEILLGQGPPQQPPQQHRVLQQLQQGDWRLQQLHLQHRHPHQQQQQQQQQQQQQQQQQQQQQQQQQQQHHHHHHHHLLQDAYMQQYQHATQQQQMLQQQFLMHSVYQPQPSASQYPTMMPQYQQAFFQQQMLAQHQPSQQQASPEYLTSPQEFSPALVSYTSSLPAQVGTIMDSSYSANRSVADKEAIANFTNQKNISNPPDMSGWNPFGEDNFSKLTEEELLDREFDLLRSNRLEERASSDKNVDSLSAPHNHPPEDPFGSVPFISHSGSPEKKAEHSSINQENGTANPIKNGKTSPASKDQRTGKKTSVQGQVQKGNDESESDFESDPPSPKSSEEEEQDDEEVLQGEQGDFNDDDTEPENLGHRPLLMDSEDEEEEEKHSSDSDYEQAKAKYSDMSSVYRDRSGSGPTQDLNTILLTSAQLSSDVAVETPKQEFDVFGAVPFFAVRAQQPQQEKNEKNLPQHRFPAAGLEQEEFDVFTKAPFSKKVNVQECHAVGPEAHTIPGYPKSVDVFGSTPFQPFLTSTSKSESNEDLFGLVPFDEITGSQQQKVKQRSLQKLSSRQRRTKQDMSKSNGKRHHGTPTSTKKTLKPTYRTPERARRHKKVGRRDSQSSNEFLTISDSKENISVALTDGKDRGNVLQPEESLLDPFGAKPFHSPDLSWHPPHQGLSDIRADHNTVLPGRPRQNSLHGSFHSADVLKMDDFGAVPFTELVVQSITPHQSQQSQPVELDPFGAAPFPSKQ
Sequence of Serine/threonine-protein kinase pim-1 (Homo sapiens) (P11309 whole entry, looked up): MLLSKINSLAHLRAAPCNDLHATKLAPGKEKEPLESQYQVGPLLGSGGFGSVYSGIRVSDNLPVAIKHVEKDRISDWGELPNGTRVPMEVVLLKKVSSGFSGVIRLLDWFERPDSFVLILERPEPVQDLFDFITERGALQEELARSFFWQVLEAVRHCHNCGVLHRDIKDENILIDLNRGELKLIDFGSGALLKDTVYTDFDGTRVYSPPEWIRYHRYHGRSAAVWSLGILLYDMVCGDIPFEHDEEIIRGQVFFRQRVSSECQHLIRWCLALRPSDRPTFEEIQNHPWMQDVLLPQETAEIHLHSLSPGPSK

Take `O=C1c2ccccc2-c2n[nH]c3cccc1c23`: the Activity in experiment [1] was 26%; in [2], 1.4%; in [3], 3%; in experiment [4] it was 0.6%; in [5], 24%; in [6], 12%. The results for the Activity in [7], in [8] and in [9] were 0.25%, 12% and 28%, respectively.
Turning to `COc1cc(N2CCC(O)CC2)ccc1Nc1cc(Nc2ccccc2S(=O)(=O)C(C)C)c2cc[nH]c2n1`, the Activity was 24% in experiment [10]; 3.3 in the experiment on TERT-RPE1; “Dose-Dependent Effect” in the experiment on U2OS [12]; 12% in experiment [14]; 0.9% in [15]; 34% in experiment [17]. The Activity was 6% in [19], 7.3% in experiment [20], 0.1% in experiment [22] and 18% in experiment [25]. Also, the outcome with HeLa S3, in the experiment on U2OS [16], in the experiment with U2OS [21] and with U2OS [24] was inactive. The Kd in experiment [11] turned out to be 1100 nM; in experiment [13], 29 nM. The result in the experiment on U2OS [18], with HCT-116, with U2OS [23] and in the experiment on A549 was Active.

As usually defined, the Kd is a measure of binding affinity in units of concentration.
